Screening results: PubChem, several laboratories
Xi reactivation: activators of inactive X chromosome reactivation, primary screen, imaging, XiGFP fibroblasts, GFP high-content imaging, set 2; 360,000 tested, 0.055% active; activation, % at 7.58 µM; AID 743238, 2013; XiGFP mouse fibroblasts, % GFP-positive cells imaging, 3 d; cells co-treated with 5-aza-dC sensitizer; scaled so ellipticine positive control = 100%;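 active = mean normalized replicate activation at least 10% and every replicate at or above 10%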
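Assay system – SV40-immortalized XiGFP fibroblast cells, line 68-5-11 · Buffer or medium – DMEM supplemented with 5-aza-dC as sensitizing agent · Dosing – one concentration, pinned · Benchmarks – positive control ellipticine, 6 µM final · Times – 3 days compound exposure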
CaV13 FRET inh: Primary screen for inhibitors of IQ motif and Ca2+-dependent inactivation inhibitor domain binding in CACNA1D, Förster resonance energy transfer in living cells, …; HEK cells, CFP/YFP FRET ICDI-IQ, plate reader, 10 min; percent FRET-ratio fall versus neutral wells; 340,000 tested, 0.098% active; inhibition, % at 12.3 µM;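 active = mean replicate inhibition of at least 30% and at least 1% of replicates passing that level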
TWEAK-Fn14 inh: inhibitors of TWEAK-Fn14 signaling, primary screen, luciferase reporter cells, uHTS; TWEAK-stimulated Fn14 reporter cells, luciferase luminescence, 8 h; inhibition, % at 10 µM; 360,000 tested, 2% active; AID 1159606, 2016; in the data active = inhibition above about 50%
TROY signal inh: inhibitors of TROY-driven NF-kB signaling, primary screen, Q293 LMP1-TROYcd cells, NF-kB luciferase, uHTS; Q293 LMP1-TROYcd NF-kB luciferase reporter, 4 h; inhibition, % at 10 µM; 360,000 tested, 0.98% active; AID 1347056, 2019;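 active = compounds whose plate-normalised and pattern-corrected inhibition of the luciferase reporter signal at the single screening dose is 50% or more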
LGR2 antag: inhibitors of bursicon-induced LGR2 CRE-luciferase signal, primary screen, cell-based, HEK293, CRE-luciferase reporter, bursicon stimulation; Drosophila bursicon receptor LGR2 (rickets); bursicon-stimulated, 4 h; inhibition, % at 9.99 µM; 380,000 tested, 0.35% active;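 active = drop in luminescence signal, shown as inhibition above about 50% in the replicate tests, limit read from the data, passing the limit was not always enough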;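 note: agonist challenge used bursicon conditioned medium at about half maximal strength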
Numbers stand for hits; – = inactive; ? = inconclusive; · = no result shown; + = active, no number; ! = repeats disagree. This is a sample that favours compounds with a hit; in the whole collection about 2% have one here.

SMILES | Xi reactivation | CaV13 FRET inh | TWEAK-Fn14 inh | TROY signal inh | LGR2 antag
Cc1ccc(NC(=O)c2ccc(OC(F)(F)F)cc2)cc1S(=O)(=O)N(C)C | – | – | 52 | – | –
O=C(Cc1ccccc1Cl)Nc1cccc(S(=O)(=O)N2CCOCC2)c1 | – | – | 90.4 | 80.5 | –
CC1(C)Cc2c(sc(NC(=O)COc3ccc(Cl)cc3)c2C#N)C(C)(C)N1 | · | · | 101.1 | – | ·
CCNC(=O)C[C@H]1CC[C@H]2[C@@H](COC[C@@H](O)CN2C(=O)Nc2c(C)noc2C)O1 | – | · | · | · | –
COc1cc(/C=C/C(=O)OCC(=O)NNC(=O)c2cc(Cl)ccc2OC)ccc1O | – | – | – | – | –
Cc1ccc(S(=O)(=O)N2CCCCC2)cc1 | – | – | – | – | –
COc1cc(SC)ccc1C(=O)Nc1ncc(C)s1 | – | – | 100.4 | 83.1 | 102.4
CC(C)Cn1nc(NC(=O)c2cccs2)c2cc3ccccc3nc21 | – | – | – | – | ·
CC1=CC(C)(C)Nc2ccc(OC(=O)CN3C(=O)c4ccccc4C3=O)cc21 | – | – | 89.2 | – | ·
O=C(C(Br)=Cc1ccccc1)c1ccccc1 | – | – | 93 | – | –
Cc1ccccc1C(=O)Nc1ccc2c(c1)OCCO2 | – | – | 57.8 | – | ?
COc1ccc(CNc2ccc3c(c2)nc(C)n3C)cc1 | · | – | – | 60 | –
CCOc1ccc(N=C(NN)c2ccc3ccccc3n2)cc1 | – | – | 94.4 | 86.8 | ?
COc1cccc(/C=N/Nc2ncnc(Cl)c2N)c1O | – | – | – | 60.6 | ·
CCN(CC)c1ccc2cc(S(=O)(=O)c3ccc(Cl)cc3)c(=O)oc2c1 | – | + | – | – | –
CNC[C@H]1Oc2c(NS(=O)(=O)c3ccc(C)cc3)cccc2C(=O)N([C@H](C)CO)C[C@@H]1C | – | · | · | · | –
CC(=O)n1cc(N(C(=O)CCl)c2ccc([N+](=O)[O-])cc2)c2ccccc21 | – | – | – | – | –
CC1OC(Nc2cccc3ccccc23)C(O)C(O)C1O (configuration not stated) | · | – | 92 | – | ·
O=C(Nc1ccc2c(c1)OCCO2)c1coc2ccccc2c1=O | – | – | 86.9 | 85.4 | –
C[C@H](CO)N1C[C@H](C)[C@@H](CN(C)Cc2ccc3c(c2)OCO3)Oc2c(NC(=O)Nc3ccc(C(F)(F)F)cc3)cccc2C1=O | – | · | · | · | 59.9
COc1ccc(/C=C2/SC(=S)N(c3ccc(S(=O)(=O)Nc4nccs4)cc3)C2=O)cc1 | – | – | – | 54 | –
CCN(c1ccccc1)S(=O)(=O)c1cc(C(=O)Nc2ccc(F)c(F)c2)ccc1F | – | – | 80 | 63 | ·
CCCCCc1ccc(OCCCC[n+]2ccccc2)c(CCCCC)c1 | · | · | 50 | – | ·
O=C(Cc1ccccc1)N1CC[C@H]2[C@H](CO)Nc3ccc(-c4ccccc4)cc3[C@H]21 | – | · | · | · | –
CCn1nc([N+](=O)[O-])c(C(C#N)c2nc3ccccc3n2C)c(Cl)c1=O (configuration not stated) | – | – | 69 | – | –
SMILES | Xi reactivation | CaV13 FRET inh | TWEAK-Fn14 inh | TROY signal inh | LGR2 antag
COc1ccccc1NC(=O)CSc1nc2n[nH]c(C)c2c(=N)n1-c1ccccc1Cl | · | · | 62 | – | ·
COc1ccc(C2NC3=C(CCC3)C3(C#N)C(OC)(OC)N=C(N)C23C#N)cc1 (configuration not stated) | · | · | 96 | 54 | ·
COc1ccccc1N(Cc1ccccc1)S(=O)(=O)c1cccc(C(=O)Nc2ccc(C)cn2)c1 | – | – | 53.0 | – | –
CNC1=C(N(C(C)=O)c2ccc(Br)cc2)C(=O)c2ccccc2C1=O | – | – | 91 | 64 | –
Cc1c(C(=O)NCc2ccc3c(c2)OCO3)oc2ccc(S(=O)(=O)N3CCCCC3)cc12 | · | · | 59 | – | ·
Cc1ccc(S(=O)(=O)Nc2ccc3c(c2)C(=O)N([C@H](C)CO)C[C@H](C)[C@H](CN(C)C(=O)Nc2ccccc2)O3)cc1 | – | · | · | · | –
COCC(=O)N1CC2(C1)CN(C(=O)Cc1ccccc1)[C@H](CO)c1c2c2ccc(OC)cc2n1C | – | · | · | · | –
CCC(=O)N(C)C[C@H]1Oc2cc(-c3ccccc3)ccc2S(=O)(=O)N([C@@H](C)CO)C[C@H]1C | – | · | · | · | –
Oc1ccc(Cl)cc1Sc1cc(Cl)ccc1O | – | – | 73 | 62 | ·
COc1cc2oc(=O)cc(-c3ccc(-c4ccc(CO)cc4)cc3)c2c(OC)c1OC | – | – | 66 | – | –
NC(=S)c1cc2cc(Br)ccc2oc1=O | – | – | – | – | –
Cc1ccc(OCc2nnc(SCC(=O)Nc3sc(C)c(C)c3C#N)n2C)cc1 | · | – | 51.7 | – | ·
Cc1c(C(=O)NCc2ccc3c(c2)OCO3)oc2ccc(S(=O)(=O)N3CCCC3)cc12 | · | – | – | – | ·
CO[C@@H]1CN(C)C(=O)c2ccc(NC(=O)c3cc(C)on3)cc2OC[C@@H](C)N(C(=O)C2CC2)C[C@H]1C | – | · | · | · | –
O=C(Nc1cccc(O)c1)c1noc2c1CCc1ccccc1-2 | · | · | 71.8 | – | ·
CC(C)(C)c1ccc(O)c(N=Cc2cc(Br)ccc2O)c1 | – | – | 88 | 85 | –
CCC(=O)N1CCCCN2[C@H](C1)[C@H](c1ccc(C#Cc3ccccc3F)cc1)[C@@H]2CO | – | · | · | · | –
O=C1/C(=C\c2ccccc2)CCc2c1[nH]c1ccccc21 | · | – | – | – | ·
Cc1ccc(C(C)C)cc1NC(=O)Nc1ccc([N+](=O)[O-])cc1 | – | – | 68.8 | 58.7 | –
CN1CCC(OC(=O)c2cc3cc(Cl)cc(Cl)c3oc2=O)CC1 | – | – | 77 | – | –
Cc1ccccc1/C=C1\SC(=S)N(/N=C/c2cc([N+](=O)[O-])ccc2O)C1=O | – | – | – | 78 | –
CO[C@H]1CN(C)C(=O)c2ccc(NC(=O)Nc3cccc(Cl)c3)cc2OC[C@@H](C)NC[C@H]1C | – | · | · | · | –
Cc1nn(CCCC(=O)Nc2cc(Oc3ccc(F)cc3)cc([N+](=O)[O-])c2)c(C)c1[N+](=O)[O-] | – | – | – | – | –
COc1ccccc1NC(=O)N[C@H]1CC[C@@H](CCNC(=O)Cc2ccccn2)O[C@@H]1CO | – | · | · | · | –
